Assays:
[1] = molecular target: Bruton's tyrosine kinase (BTK) (Homo sapiens, UniProt Q06187); assay: BTK occupancy in blood by immunocapture LC–MS/MS; type: in vivo; conditions: for Time at which BTK occupancy reached steady state: MAD
Procedure, shortened: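 Healthy volunteers in SAD and MAD parts (MAD doses 0.3–10 mg). Whole blood in ACD-A was lysed at once in buffer with protease inhibitor and a Cys481-reactive quencher, shaken 1 h at room temperature, and stored ≤−70°C. Anti-BTK bead immunocapture, on-bead trypsin digest, and LC–MS/MS of drug- or quencher-bound Cys481 peptide (residues 467–487). Occupancy = DB/(DB+QB)×100, and total BTK was also derived.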

[2] = test system: peripheral blood B‐cell populations; assay: Peripheral blood B-cell subsets; type: in vivo, human; conditions: MAD part
Procedure, shortened: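 Double-blind, placebo-controlled multiple-ascending-dose part in healthy adults aged 18–55 y (BMI 18–32 kg m−2), randomised 3:1 to test compound or placebo. Oral dosing once daily for 14 days at 0.3, 1, 3 or 10 mg, with 14 days of post-dosing follow-up. Peripheral blood B-cell subsets measured and summarised with descriptive statistics.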

[3] = test system: murine models of collagen‐ and collagen antibody–induced arthritis; conditions: administered orally once daily (QD); both arthritis models; cited from earlier work
EGFR kinases = conditions: in vitro assessment; cited from earlier work
[4] = preclinical studies; cited from earlier work
BTK = conditions: cited from earlier work
[5] = test system: serum immunoglobulin levels; assay: Serum immunoglobulins; type: in vivo, human; conditions: both parts (SAD and MAD)
Procedure, shortened: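 Healthy adults aged 18–55 y, randomised 3:1 to test compound or placebo, double-blind. Single-ascending-dose part: one oral dose of 0.3, 1, 3, 10 or 30 mg (n = 6 each; placebo n = 10). Multiple-ascending-dose part: oral dosing daily for 14 days at 0.3–10 mg. Serum immunoglobulins measured in both parts and summarised descriptively.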

healthy participants = assay: Safety assessment; type: in vivo, human; conditions: for Dizziness / Dysmenorrhoea / Headache / Myalgia / Nausea / Oral herpes / Rash / Tension headache / Throat irritation / Upper respiratory tract infection: all branebrutinib doses
[6] = Plasma pharmacokinetics by validated LC–MS/MS; type: in vivo, human; conditions: for AUC(0-inf) / Cmax / half-life / Tmax / Vd/F: human, plasma; for AUC(0-inf): GM AUCinf; for Cmax: GM Cmax; for Tmax: Median Tmax
[7] = oral, 0.3 mg, JMAD part (day 14), 0.3 mg QD, n = 6
[8] = oral, 0.3 mg, MAD part (day 14), 0.3 mg QD, n = 6
[9] = oral, 1 mg, MAD part (day 14), 1 mg QD, n = 6
[10] = oral, 1 mg, SAD part (day 1), 1 mg, n = 6
[11] = oral, 3 mg, JMAD part (day 14), 3 mg QD, n = 6
[12] = oral, 3 mg, MAD part (day 14), 3 mg QD, n = 6
[13] = oral, 3 mg, SAD part (day 1), 3 mg, n = 6
[14] = oral, 10 mg, JMAD part (day 14), 10 mg QD, n = 6
[15] = oral, 10 mg, MAD part (day 14), 10 mg QD, n = 5
[16] = oral, 10 mg, SAD part (day 1), 10 mg, n = 6
[17] = oral, 30 mg, SAD part (day 1), 30 mg, n = 6

Sequence of Bruton's tyrosine kinase (BTK) (Q06187 whole entry, the tested form may be a part): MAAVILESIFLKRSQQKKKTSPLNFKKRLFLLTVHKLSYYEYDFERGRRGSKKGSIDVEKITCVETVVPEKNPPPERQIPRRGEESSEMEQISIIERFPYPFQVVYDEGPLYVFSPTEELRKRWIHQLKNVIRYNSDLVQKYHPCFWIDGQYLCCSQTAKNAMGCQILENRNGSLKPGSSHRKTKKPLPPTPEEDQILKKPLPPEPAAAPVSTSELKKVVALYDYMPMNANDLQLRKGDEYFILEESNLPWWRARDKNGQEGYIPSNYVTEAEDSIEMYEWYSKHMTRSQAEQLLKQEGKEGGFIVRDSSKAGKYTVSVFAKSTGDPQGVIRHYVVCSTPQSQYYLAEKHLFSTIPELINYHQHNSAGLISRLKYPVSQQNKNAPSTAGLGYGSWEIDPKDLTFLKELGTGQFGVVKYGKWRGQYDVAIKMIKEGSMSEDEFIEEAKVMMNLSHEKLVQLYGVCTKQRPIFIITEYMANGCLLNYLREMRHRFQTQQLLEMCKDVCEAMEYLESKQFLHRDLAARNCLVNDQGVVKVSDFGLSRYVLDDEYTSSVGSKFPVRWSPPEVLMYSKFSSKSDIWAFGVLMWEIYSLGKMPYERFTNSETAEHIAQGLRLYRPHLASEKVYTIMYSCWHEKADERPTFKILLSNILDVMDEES

CC#CC(=O)N[C@H]1CCCN(c2c(F)cc(C(N)=O)c3[nH]c(C)c(C)c23)C1 [Branebrutinib]
Time at which BTK occupancy reached steady state ([1]; 0.3‐mg dose group): 14 days | Time at which BTK occupancy reached steady state ([1]; 10‐mg dose group): 1 days | Doses projected to be efficacious (BTK occupancy >90% at steady state) ([1]; at steady state, QD): ≥ 1 mg | Effect on peripheral blood B‐cell populations [2]: no obvious effect | Doses at which maximal efficacy was observed [3]: ≥ 0.5 mg/kg | Activity against EGFR kinases (EGFR kinases): lacks activity | Brain penetration [4]: < 5 % of plasma concentration | Selectivity for BTK over 4 related Tec family kinases (BTK): < 5000 fold | Selectivity for BTK over 240 other kinases (BTK): > 5000 fold | Effect on serum immunoglobulin levels [5]: no obvious effect | Dizziness (healthy participants; JMAD part, n = 18): 0 (0.0) n (%) | Dysmenorrhoea (healthy participants; JMAD part, n = 18): 2 (11.1) n (%) | Headache (healthy participants; JMAD part, n = 18): 1 (5.6) n (%) | Myalgia (healthy participants; JMAD part, n = 18): 0 (0.0) n (%) | Nausea (healthy participants; JMAD part, n = 18): 0 (0.0) n (%) | Oral herpes (healthy participants; JMAD part, n = 18): 0 (0.0) n (%) | Rash (healthy participants; JMAD part, n = 18): 0 (0.0) n (%) | Tension headache (healthy participants; JMAD part, n = 18): 0 (0.0) n (%) | Throat irritation (healthy participants; JMAD part, n = 18): 0 (0.0) n (%) | Upper respiratory tract infection (healthy participants; JMAD part, n = 18): 0 (0.0) n (%) | Serious AE (psychosis) leading to study discontinuation, number (healthy participants; MAD part, 10‐mg cohort, Day 10, considered not related to study drug): 1 | Any AE (healthy participants; MAD part, QD 14 days, all branebrutinib doses 0.3-10 mg, n = 24): 17 (70.8) n (%) | Dizziness (healthy participants; MAD part, n = 24): 0 (0.0) n (%) | Dysmenorrhoea (healthy participants; MAD part, n = 24): 0 (0.0) n (%) | Headache (healthy participants; MAD part, n = 24): 8 (33.3) n (%) | Myalgia (healthy participants; MAD part, n = 24): 0 (0.0) n (%) | Nausea (healthy participants; MAD part, n = 24): 2 (8.3) n (%) | Oral herpes (healthy participants; MAD part, n = 24): 3 (12.5) n (%) | Rash (healthy participants; MAD part, n = 24): 0 (0.0) n (%) | Tension headache (healthy participants; MAD part, n = 24): 2 (8.3) n (%) | Throat irritation (healthy participants; MAD part, n = 24): 0 (0.0) n (%) | Upper respiratory tract infection (healthy participants; MAD part, n = 24): 4 (16.7) n (%) | Dizziness (healthy participants; SAD part, n = 30): 3 (10.0) n (%) | Dysmenorrhoea (healthy participants; SAD part, n = 30): 2 (6.7) n (%) | Headache (healthy participants; SAD part, n = 30): 4 (13.3) n (%) | Myalgia (healthy participants; SAD part, n = 30): 2 (6.7) n (%) | Nausea (healthy participants; SAD part, n = 30): 2 (6.7) n (%) | Oral herpes (healthy participants; SAD part, n = 30): 1 (3.3) n (%) | Rash (healthy participants; SAD part, n = 30): 2 (6.7) n (%) | Tension headache (healthy participants; SAD part, n = 30): 0 (0.0) n (%) | Throat irritation (healthy participants; SAD part, n = 30): 2 (6.7) n (%) | Upper respiratory tract infection (healthy participants; SAD part, n = 30): 3 (10.0) n (%) | Any AE (healthy participants; SAD part, single dose, all branebrutinib doses 0.3-30 mg, n = 30): 18 (60.0) n (%) | Dose‐related trend in AEs (healthy participants; across both parts of the trial): no dose‐related trend | Tolerability (healthy participants; single or multiple doses in healthy participants): well tolerated | GM CLT/F (apparent total body clearance) ([6]; JMAD part (day 14), 0.3 mg QD, n = 5): 94.0 (n = 5) L/hr | GM CLT/F (apparent total body clearance) ([6]; JMAD part (day 14), 3 mg QD, n = 6): 109 (n = 6) L/hr | GM CLT/F (apparent total body clearance) ([6]; JMAD part (day 14), 10 mg QD, n = 6): 72.2 (n = 6) L/hr | GM CLT/F (apparent total body clearance) ([6]; MAD part (day 14), 0.3 mg QD, n = 5): 81.3 (n = 5) L/hr | GM CLT/F (apparent total body clearance) ([6]; MAD part (day 14), 1 mg QD, n = 6): 95.5 (n = 6) L/hr | GM CLT/F (apparent total body clearance) ([6]; MAD part (day 14), 3 mg QD, n = 6): 98.1 (n = 6) L/hr | GM CLT/F (apparent total body clearance) ([6]; MAD part (day 14), 10 mg QD, n = 5): 99.5 (n = 5) L/hr | Accumulation following administration of multiple doses ([6]; MAD, QD 14 days): No accumulation | GM CLT/F (apparent total body clearance) ([6]; SAD part (day 1), 0.3 mg single oral dose, n = 6): 126 L/h | GM CLT/F (apparent total body clearance) ([6]; SAD part (day 1), 1 mg, n = 6): 124 L/h | GM CLT/F (apparent total body clearance) ([6]; SAD part (day 1), 3 mg, n = 6): 122 L/h | GM CLT/F (apparent total body clearance) ([6]; SAD part (day 1), 10 mg, n = 6): 99.6 L/h | GM CLT/F (apparent total body clearance) ([6]; SAD part (day 1), 30 mg, n = 6): 106 L/h | Time to drop to undetectable plasma levels ([6]; after single or multiple doses): ≤ 24 h | AUC(0-inf) ([6]; oral, 0.3 mg, JMAD part (day 14), 0.3 mg QD, n = 5): 3.2 ng·h/mL | AUC(0-inf) ([6]; oral, 0.3 mg, MAD part (day 14), 0.3 mg QD, n = 5): 3.7 ng·h/mL | Cmax [6, 7]: 2 ng/mL | Cmax [6, 8]: 2.2 ng/mL | half-life ([6]; oral, 0.3 mg, Mean t1/2, JMAD part (day 14), 0.3 mg QD, n = 5): 54.6 min | half-life ([6]; oral, 0.3 mg, Mean t1/2, MAD part (day 14), 0.3 mg QD, n = 5): 78 min | Tmax [6, 7]: 30 min | Tmax [6, 8]: 60 min | Vd/F ([6]; oral, 1 mg): 255 L | AUC(0-inf) [6, 9]: 10.5 ng·h/mL | AUC(0-inf) [6, 10]: 8.1 ng·h/mL | Cmax [6, 9]: 5.9 ng/mL | Cmax [6, 10]: 4.6 ng/mL | half-life ([6]; oral, 1 mg, Mean t1/2, MAD part (day 14), 1 mg QD, n = 6): 99.6 min | half-life ([6]; oral, 1 mg, Mean t1/2, SAD part (day 1), 1 mg, n = 6): 95.4 min | Tmax [6, 9]: 30 min | Tmax [6, 10]: 30 min | Vd/F ([6]; oral, 3 mg): 304 L | AUC(0-inf) [6, 11]: 27.4 ng·h/mL | AUC(0-inf) [6, 12]: 30.6 ng·h/mL | AUC(0-inf) [6, 13]: 24.5 ng·h/mL | Cmax [6, 11]: 16.3 ng/mL | Cmax [6, 12]: 17.8 ng/mL | Cmax [6, 13]: 14.2 ng/mL | half-life ([6]; oral, 3 mg, Mean t1/2, JMAD part (day 14), 3 mg QD, n = 6): 90.6 min | half-life ([6]; oral, 3 mg, Mean t1/2, MAD part (day 14), 3 mg QD, n = 6): 98.4 min | half-life ([6]; oral, 3 mg, Mean t1/2, SAD part (day 1), 3 mg, n = 6): 104 min | Tmax [6, 11]: 30 min | Tmax [6, 12]: 30 min | Tmax [6, 13]: 48 min | Vd/F ([6]; oral, 10 mg): 221 L | AUC(0-inf) [6, 14]: 139 ng·h/mL | AUC(0-inf) [6, 15]: 101 ng·h/mL | AUC(0-inf) [6, 16]: 100 ng·h/mL | Cmax [6, 14]: 97.2 ng/mL | Cmax [6, 15]: 60.5 ng/mL | Cmax [6, 16]: 66.6 ng/mL | half-life ([6]; oral, 10 mg, Mean t1/2, JMAD part (day 14), 10 mg QD, n = 6): 102 min | half-life ([6]; oral, 10 mg, Mean t1/2, MAD part (day 14), 10 mg QD, n = 5): 104 min | half-life ([6]; oral, 10 mg, Mean t1/2, SAD part (day 1), 10 mg, n = 6): 93.6 min | Tmax [6, 14]: 30 min | Tmax [6, 15]: 30 min | Tmax [6, 16]: 30 min | Vd/F ([6]; oral, 30 mg): 245 L | AUC(0-inf) [6, 17]: 282 ng·h/mL | Cmax [6, 17]: 179 ng/mL | half-life ([6]; oral, 30 mg, Mean t1/2, SAD part (day 1), 30 mg, n = 6): 97.8 min | Tmax [6, 17]: 30 min | Vd/F ([6]; po, 0.3 mg): 216 L | Trough observed concentrations ([6]; multiple doses, LLOQ 0.100 ng mL^−1): below the LLOQ | Systemic exposure vs dose ([6]; single or multiple doses): dose‐proportional

From article PMC7444767 (British Journal of Clinical Pharmacology, 2020)
